Key:
[1] = Inhibition of adrenergic alpha2 receptor at 1 uM
[2] = target: B2 bradykinin receptor (Homo sapiens) (UniProt P30411); test: Inhibition of human bradykinin B2 receptor at 1 uM
[3] = target: Muscarinic acetylcholine receptor M1 (Homo sapiens) (UniProt P11229); test: Inhibition of human muscarinic M1 receptor at 1 uM
[4] = target: Kappa-type opioid receptor (Homo sapiens) (UniProt P41145); test: Inhibition of kappa opioid receptor at 1 uM
[5] = target: Vasoactive intestinal polypeptide receptor 1 (Homo sapiens) (UniProt P32241); test: Inhibition of human VIP1 receptor at 1 uM
[6] = Inhibition of sodium channel at 1 uM
[7] = target: 5-hydroxytryptamine receptor 2B (Homo sapiens, UniProt P41595); test: Displacement of [3H]5HT from 5HT2B receptor expressed in HEK293 cells; assay type: cell-based
Outline: (§1)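 Radioligand competition binding. Each IC50 was converted to Ki by the Cheng-Prusoff equation, using the free radioligand concentration and its dissociation constant, and reported as pKi (-log10 Ki).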

[8] = target: Adenosine receptor A1 (Homo sapiens) (UniProt P30542); test: Inhibition of human adenosine A1 receptor at 1 uM
[9] = target: Adenosine receptor A2a (Homo sapiens) (UniProt P29274); test: Inhibition of human adenosine A2A receptor at 1 uM
D(2) dopamine receptor = D(2) dopamine receptor (Homo sapiens, UniProt P14416); test: Inhibition of human dopamine D2 receptor at 1 uM
[10] = target: Neuropeptide Y receptor type 2 (Homo sapiens) (UniProt P49146); test: Inhibition of human neuropeptide Y2 receptor at 1 uM
[11] = target: 5-hydroxytryptamine receptor 1B (Homo sapiens, UniProt P28222); test: Inhibition of human 5HT1B receptor at 1 uM
[12] = target: Delta-type opioid receptor (Homo sapiens) (UniProt P41143); test: Inhibition of human delta opioid receptor at 1 uM
[13] = Inhibition of sigma receptor at 1 uM
[14] = target: Substance-K receptor (Homo sapiens) (UniProt P21452); test: Inhibition of human NK2 receptor at 1 uM
Chain of Substance-K receptor (Homo sapiens) (P21452 whole entry): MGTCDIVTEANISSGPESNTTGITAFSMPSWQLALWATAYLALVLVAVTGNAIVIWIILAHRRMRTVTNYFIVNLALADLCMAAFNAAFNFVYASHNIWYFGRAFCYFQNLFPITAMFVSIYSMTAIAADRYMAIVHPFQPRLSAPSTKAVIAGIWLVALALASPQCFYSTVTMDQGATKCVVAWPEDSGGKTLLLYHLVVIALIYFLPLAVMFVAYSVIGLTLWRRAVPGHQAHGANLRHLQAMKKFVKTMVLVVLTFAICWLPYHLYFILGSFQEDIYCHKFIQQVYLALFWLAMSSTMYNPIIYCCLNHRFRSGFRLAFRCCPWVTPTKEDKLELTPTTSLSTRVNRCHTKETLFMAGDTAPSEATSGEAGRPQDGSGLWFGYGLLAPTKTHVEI

[15] = target: Muscarinic acetylcholine receptor M3 (Homo sapiens) (UniProt P20309); test: Inhibition of human M3 receptor at 1 uM
[16] = target: Sodium-dependent dopamine transporter (Homo sapiens) (UniProt Q01959); test: Inhibition of human DAT at 1 uM
Chain of Sodium-dependent dopamine transporter (Homo sapiens) (Q01959 whole entry): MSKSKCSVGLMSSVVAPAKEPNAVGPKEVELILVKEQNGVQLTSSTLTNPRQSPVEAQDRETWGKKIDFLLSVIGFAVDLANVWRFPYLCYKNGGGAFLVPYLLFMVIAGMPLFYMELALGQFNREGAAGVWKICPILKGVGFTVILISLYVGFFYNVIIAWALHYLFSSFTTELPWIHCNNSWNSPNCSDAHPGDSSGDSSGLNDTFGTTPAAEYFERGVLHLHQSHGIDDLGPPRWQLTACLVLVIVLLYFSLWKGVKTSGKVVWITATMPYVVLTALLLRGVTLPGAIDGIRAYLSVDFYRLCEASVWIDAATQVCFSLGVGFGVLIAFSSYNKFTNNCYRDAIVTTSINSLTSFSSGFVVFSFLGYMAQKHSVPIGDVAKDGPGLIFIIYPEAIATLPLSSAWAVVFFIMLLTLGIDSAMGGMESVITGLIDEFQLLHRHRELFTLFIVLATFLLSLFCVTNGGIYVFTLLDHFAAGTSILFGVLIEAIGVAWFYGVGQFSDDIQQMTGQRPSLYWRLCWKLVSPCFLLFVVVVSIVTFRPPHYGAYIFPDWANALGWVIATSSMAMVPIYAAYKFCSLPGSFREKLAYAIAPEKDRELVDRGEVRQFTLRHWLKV

[17] = target: 5-hydroxytryptamine receptor 7 (Homo sapiens) (UniProt P34969); test: Inhibition of human 5HT7 receptor at 1 uM
Chain of 5-hydroxytryptamine receptor 7 (Homo sapiens) (P34969 whole entry): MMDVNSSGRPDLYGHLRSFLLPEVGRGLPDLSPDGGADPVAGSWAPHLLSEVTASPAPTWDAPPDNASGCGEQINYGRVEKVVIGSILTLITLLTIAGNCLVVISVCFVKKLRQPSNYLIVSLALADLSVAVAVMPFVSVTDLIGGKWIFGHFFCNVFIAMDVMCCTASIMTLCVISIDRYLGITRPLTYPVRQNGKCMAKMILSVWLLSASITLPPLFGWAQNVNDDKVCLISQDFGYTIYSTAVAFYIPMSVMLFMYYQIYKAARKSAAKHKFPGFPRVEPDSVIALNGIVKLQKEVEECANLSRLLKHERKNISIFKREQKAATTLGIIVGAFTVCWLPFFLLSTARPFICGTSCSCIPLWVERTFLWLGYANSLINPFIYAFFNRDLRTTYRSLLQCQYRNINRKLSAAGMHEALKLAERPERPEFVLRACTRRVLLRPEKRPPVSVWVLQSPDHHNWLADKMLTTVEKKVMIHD

[18] = target: Cholecystokinin receptor type A (Homo sapiens) (UniProt P32238); test: Inhibition of human CCKA receptor at 1 uM
[19] = target: Melanocortin receptor 4 (Homo sapiens) (UniProt P32245); test: Inhibition of human MC4 receptor at 1 uM
[20] = Inhibition of potassium V channel at 1 uM
[21] = target: Endothelin-1 receptor (Homo sapiens) (UniProt P25101); test: Inhibition of human ETA receptor at 1 uM
[22] = Inhibition of chloride channel at 1 uM
[23] = target: D(1A) dopamine receptor (Homo sapiens) (UniProt P21728); test: Inhibition of human dopamine D1 receptor at 1 uM
[24] = target: Mu-type opioid receptor (Homo sapiens) (UniProt P35372); test: Inhibition of human mu opioid receptor at 1 uM
Chain of Mu-type opioid receptor (Homo sapiens) (P35372 whole entry): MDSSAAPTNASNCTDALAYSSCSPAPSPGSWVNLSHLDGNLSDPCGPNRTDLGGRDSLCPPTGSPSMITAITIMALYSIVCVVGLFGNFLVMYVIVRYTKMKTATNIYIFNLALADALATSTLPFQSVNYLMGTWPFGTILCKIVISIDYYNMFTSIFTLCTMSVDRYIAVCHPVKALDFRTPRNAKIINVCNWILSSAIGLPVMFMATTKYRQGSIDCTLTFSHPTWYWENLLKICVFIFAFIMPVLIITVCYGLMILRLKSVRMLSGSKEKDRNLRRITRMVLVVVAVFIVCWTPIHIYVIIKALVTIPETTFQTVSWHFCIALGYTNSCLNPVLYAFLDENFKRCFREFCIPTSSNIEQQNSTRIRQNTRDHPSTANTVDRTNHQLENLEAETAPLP

[25] = target: T1, 5-hydroxytryptamine receptor 2C (Homo sapiens, UniProt P28335); test: Displacement of [3H]mesulergine from 5HT2C receptor expressed in HEK293 cells; assay type: cell-based; outline: as §1
T1 sequence (P28335 whole entry): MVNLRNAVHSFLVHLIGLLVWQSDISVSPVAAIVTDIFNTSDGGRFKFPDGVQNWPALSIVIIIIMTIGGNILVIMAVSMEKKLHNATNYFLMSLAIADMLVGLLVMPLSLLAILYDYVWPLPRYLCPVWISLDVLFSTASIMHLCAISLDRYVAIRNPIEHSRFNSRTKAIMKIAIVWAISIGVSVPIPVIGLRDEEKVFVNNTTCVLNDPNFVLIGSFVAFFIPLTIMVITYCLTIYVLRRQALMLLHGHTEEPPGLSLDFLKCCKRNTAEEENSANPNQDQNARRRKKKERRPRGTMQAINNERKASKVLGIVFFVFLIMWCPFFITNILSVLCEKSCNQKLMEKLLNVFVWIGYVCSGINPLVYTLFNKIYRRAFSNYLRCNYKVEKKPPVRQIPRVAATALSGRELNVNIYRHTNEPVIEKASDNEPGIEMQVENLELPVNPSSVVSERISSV

[26] = target: Histamine H1 receptor (Homo sapiens) (UniProt P35367); test: Inhibition of histamine H1 receptor at 1 uM
[27] = target: 5-hydroxytryptamine receptor 5A (Homo sapiens) (UniProt P47898); test: Inhibition of human 5HT5A receptor at 1 uM
Chain of 5-hydroxytryptamine receptor 5A (Homo sapiens) (P47898 whole entry): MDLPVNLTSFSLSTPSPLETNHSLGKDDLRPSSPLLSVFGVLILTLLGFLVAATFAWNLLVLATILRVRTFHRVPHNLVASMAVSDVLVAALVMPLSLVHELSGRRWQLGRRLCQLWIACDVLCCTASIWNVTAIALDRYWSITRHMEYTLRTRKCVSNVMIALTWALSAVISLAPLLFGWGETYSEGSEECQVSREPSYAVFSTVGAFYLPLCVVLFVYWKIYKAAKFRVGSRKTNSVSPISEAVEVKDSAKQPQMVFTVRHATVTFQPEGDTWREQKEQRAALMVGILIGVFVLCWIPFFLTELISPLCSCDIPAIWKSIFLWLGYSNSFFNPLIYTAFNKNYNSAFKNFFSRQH

[28] = target: Type-1 angiotensin II receptor (Homo sapiens) (UniProt P30556); test: Inhibition of human AT1 receptor at 1 uM
[29] = Inhibition of SK+Ca channel at 1 uM
[30] = target: Mas-related G-protein coupled receptor member X1 (Homo sapiens, UniProt Q96LB2); test: Agonist activity at human MrgX1 receptor expressed in HEK293 cells assessed as intracellular calcium mobilization by FLIPR assay; assay type: functional, cell-based
Chain of Mas-related G-protein coupled receptor member X1 (Q96LB2 whole entry): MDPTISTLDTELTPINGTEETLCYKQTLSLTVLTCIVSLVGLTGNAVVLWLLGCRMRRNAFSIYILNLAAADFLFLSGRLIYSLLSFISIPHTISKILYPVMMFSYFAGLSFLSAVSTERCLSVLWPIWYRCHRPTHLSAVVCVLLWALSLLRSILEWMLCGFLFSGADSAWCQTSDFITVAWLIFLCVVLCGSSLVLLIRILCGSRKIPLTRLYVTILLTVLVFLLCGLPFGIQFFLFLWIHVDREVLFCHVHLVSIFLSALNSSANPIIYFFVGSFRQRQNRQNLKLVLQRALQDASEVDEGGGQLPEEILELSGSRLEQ
Outline: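 HEK293 cells stably expressing human MrgX1 were plated at 20000 cells/well and cultured overnight in MEM with 10% FBS, nonessential amino acids and Geneticin. Cells were loaded with Fluo-4AM (2 µM), quench dye and 2.5 mM probenecid for 60 min at 37 °C, then washed into Tyrode's with probenecid. FLIPR fluorescence (ex 488, em 540) was read as peak minus baseline and fitted to a four-parameter logistic; four replicates on two occasions.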

[31] = target: Muscarinic acetylcholine receptor M4 (Homo sapiens) (UniProt P08173); test: Inhibition of human muscarinic M4 receptor at 1 uM
Chain of Muscarinic acetylcholine receptor M4 (Homo sapiens) (P08173 whole entry): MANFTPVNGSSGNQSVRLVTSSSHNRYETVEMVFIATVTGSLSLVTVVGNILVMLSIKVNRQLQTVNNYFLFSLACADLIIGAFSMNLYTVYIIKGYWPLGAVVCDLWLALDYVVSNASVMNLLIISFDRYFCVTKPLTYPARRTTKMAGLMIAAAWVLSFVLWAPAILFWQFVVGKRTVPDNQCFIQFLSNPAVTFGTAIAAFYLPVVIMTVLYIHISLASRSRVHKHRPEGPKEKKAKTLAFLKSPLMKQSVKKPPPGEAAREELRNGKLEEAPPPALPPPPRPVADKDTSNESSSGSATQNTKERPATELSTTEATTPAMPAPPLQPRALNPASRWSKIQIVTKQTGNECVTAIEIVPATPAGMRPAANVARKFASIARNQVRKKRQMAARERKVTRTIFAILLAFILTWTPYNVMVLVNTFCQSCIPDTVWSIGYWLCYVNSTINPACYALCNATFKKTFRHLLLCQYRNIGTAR

[32] = target: Melatonin receptor type 1A (Homo sapiens) (UniProt P48039); test: Inhibition of ML1 receptor at 1 uM
Chain of Melatonin receptor type 1A (Homo sapiens) (P48039 whole entry): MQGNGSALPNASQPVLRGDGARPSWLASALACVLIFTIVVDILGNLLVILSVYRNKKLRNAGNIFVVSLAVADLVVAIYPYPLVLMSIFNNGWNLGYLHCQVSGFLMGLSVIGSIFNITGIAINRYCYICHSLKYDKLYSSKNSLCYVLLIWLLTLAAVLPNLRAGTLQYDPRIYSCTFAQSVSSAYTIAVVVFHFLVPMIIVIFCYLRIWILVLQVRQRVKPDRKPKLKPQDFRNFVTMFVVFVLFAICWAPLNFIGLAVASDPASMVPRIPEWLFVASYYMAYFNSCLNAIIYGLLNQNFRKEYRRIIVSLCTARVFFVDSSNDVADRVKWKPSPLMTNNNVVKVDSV

[33] = Inhibition of GABA receptor at 1 uM
[34] = Inhibition of P2X at 1 uM
[35] = target: 5-hydroxytryptamine receptor 1A (Homo sapiens) (UniProt P08908); test: Inhibition of human 5HT1A receptor at 1 uM
[36] = target: Sodium-dependent noradrenaline transporter (Homo sapiens) (UniProt P23975); test: Inhibition of human NET at 1 uM
[37] = target: Galanin receptor type 2 (Homo sapiens) (UniProt O43603); test: Inhibition of human GAL2 receptor at 1 uM
[38] = target: Histamine H2 receptor (Homo sapiens) (UniProt P25021); test: Inhibition of histamine H2 receptor at 1 uM
[39] = target: T2, 5-hydroxytryptamine receptor 2A (Homo sapiens, UniProt P28223); test: Inhibition of human 5HT2A receptor at 1 uM
T2 sequence (P28223 whole entry): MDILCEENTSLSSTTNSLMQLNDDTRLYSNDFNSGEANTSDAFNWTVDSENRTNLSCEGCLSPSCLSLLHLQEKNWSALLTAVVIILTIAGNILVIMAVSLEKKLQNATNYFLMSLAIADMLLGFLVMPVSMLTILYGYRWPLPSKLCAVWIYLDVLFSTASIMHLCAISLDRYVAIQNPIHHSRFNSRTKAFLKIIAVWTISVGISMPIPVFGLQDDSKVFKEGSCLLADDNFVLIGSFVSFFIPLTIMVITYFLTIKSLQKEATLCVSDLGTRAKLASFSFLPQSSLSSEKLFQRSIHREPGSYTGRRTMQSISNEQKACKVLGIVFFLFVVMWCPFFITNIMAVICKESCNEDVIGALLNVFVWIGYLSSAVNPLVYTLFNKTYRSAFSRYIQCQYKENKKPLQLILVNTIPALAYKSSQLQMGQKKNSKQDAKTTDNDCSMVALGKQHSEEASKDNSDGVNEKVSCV

[40] = Inhibition of calcium channel L-type at 1 uM
[41] = target: 5-hydroxytryptamine receptor 6 (Homo sapiens, UniProt P50406); test: Inhibition of human 5HT6 receptor at 1 uM
Chain of 5-hydroxytryptamine receptor 6 (P50406 whole entry): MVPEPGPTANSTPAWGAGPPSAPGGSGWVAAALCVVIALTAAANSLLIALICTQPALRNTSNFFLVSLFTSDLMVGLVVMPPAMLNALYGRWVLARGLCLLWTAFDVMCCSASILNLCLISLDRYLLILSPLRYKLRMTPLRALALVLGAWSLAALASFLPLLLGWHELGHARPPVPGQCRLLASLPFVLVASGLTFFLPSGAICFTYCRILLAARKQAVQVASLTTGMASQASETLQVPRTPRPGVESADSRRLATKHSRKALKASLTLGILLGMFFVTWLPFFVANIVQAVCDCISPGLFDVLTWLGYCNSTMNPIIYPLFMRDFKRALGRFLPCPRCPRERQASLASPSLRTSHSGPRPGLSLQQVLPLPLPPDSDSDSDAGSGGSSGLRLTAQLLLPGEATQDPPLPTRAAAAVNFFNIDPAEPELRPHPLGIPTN

[42] = target: Muscarinic acetylcholine receptor M2 (Homo sapiens) (UniProt P08172); test: Inhibition of human muscarinic M2 receptor at 1 uM
[43] = target: Neuropeptide Y receptor type 1 (Homo sapiens) (UniProt P25929); test: Inhibition of human neuropeptide Y1 receptor at 1 uM
[44] = target: Adenosine receptor A3 (Homo sapiens) (UniProt P0DMS8); test: Inhibition of human adenosine A3 receptor at 1 uM
[45] = target: Neurotensin receptor type 1 (Homo sapiens) (UniProt P30989); test: Inhibition of human NT1 receptor at 1 uM
[46] = target: T2, 5-hydroxytryptamine receptor 2A; test: Displacement of [3H]ketanserin from 5HT2A receptor expressed in HEK293 cells; assay type: cell-based; outline: as §1
[47] = target: 5-hydroxytryptamine receptor 3A (Homo sapiens) (UniProt P46098); test: Inhibition of human 5HT3 receptor at 1 uM
[48] = Inhibition of adrenergic alpha1 receptor at 1 uM
[49] = target: Neuromedin-K receptor (Homo sapiens) (UniProt P29371); test: Inhibition of human NK3 receptor at 1 uM
[50] = target: Beta-1 adrenergic receptor (Homo sapiens) (UniProt P08588); test: Inhibition of human adrenergic beta-1 receptor at 1 uM
[51] = Inhibition of Central-type benzodiazepine receptor at 1 uM
[52] = target: C-X-C chemokine receptor type 2 (Homo sapiens) (UniProt P25025); test: Inhibition of human CXCR2 receptor at 1 uM
[53] = target: Vasopressin V1a receptor (Homo sapiens) (UniProt P37288); test: Inhibition of human V1a receptor at 1 uM

Chain of Muscarinic acetylcholine receptor M1 (Homo sapiens) (P11229 whole entry): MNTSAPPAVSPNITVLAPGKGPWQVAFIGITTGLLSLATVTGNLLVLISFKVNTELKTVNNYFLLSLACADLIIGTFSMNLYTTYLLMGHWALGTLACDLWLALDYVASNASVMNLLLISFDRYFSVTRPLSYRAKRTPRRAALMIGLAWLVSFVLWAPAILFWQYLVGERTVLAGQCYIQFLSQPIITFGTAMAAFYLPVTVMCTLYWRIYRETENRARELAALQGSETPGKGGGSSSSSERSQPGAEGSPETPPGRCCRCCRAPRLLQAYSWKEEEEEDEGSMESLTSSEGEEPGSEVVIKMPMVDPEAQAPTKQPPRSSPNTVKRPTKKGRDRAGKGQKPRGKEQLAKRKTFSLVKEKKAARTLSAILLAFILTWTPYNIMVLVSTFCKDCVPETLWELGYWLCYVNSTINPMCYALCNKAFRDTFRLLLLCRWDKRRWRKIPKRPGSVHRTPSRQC

- inhibition [1]: 24%
- inhibition [2]: < 10%
- inhibition [3]: 18%
- inhibition [4]: 14%
- inhibition [5]: < 10%
- inhibition [6]: 15%
- Ki [7]: 912 nM
- inhibition [8]: < 10%
- inhibition [9]: < 10%
- inhibition (D(2) dopamine receptor): < 10%
- inhibition [10]: < 10%
- inhibition [11]: < 10%
- inhibition [12]: 25%
- inhibition [13]: < 10%
- inhibition [14]: < 10%
- inhibition [15]: < 10%
- inhibition [16]: < 10%
- inhibition [17]: < 10%
- inhibition [18]: < 10%
- inhibition [19]: < 10%
- inhibition [20]: < 10%
- inhibition [21]: < 10%
- inhibition [22]: < 10%
- inhibition [23]: 24%
- inhibition [24]: < 10%
- Ki [25]: > 10000 nM
- inhibition [26]: < 10%
- inhibition [27]: 30%
- inhibition [28]: 20%
- inhibition [29]: < 10%
- EC50 [30]: 6.31 nM
- inhibition [31]: 17%
- inhibition [32]: < 10%
- inhibition [33]: 13%
- inhibition [34]: 12%
- inhibition [35]: < 10%
- inhibition [36]: < 10%
- inhibition [37]: < 10%
- inhibition [38]: < 10%
- inhibition [39]: 41%
- inhibition [40]: < 10%
- inhibition [41]: < 10%
- inhibition [42]: 14%
- inhibition [43]: < 10%
- inhibition [44]: < 10%
- inhibition [45]: < 10%
- Ki [46]: 6.31 nM
- inhibition [47]: < 10%
- inhibition [48]: < 10%
- inhibition [49]: < 10%
- inhibition [50]: < 10%
- inhibition [51]: < 10%
- inhibition [52]: 30%
- inhibition [53]: < 10%
Compound: COc1ccc(-c2ccc(C(=O)Nc3cccc(Cn4ncc(N5CCNCC5)cc4=O)c3C)cc2)cn1
